Data reported in ChEMBL document CHEMBL3232989, “First identification of boronic species as novel potential inhibitors of the Staphylococcus aureus NorA efflux pump” (J Med Chem, 2014).
In brackets after ≈: the same amount, converted by molar mass.

Columns and labels:
Staphylococcus aureus [1] = test: Toxicity in fluoroquinolone-resistant Staphylococcus aureus 1199B expressing NorA after 24 hrs by microdilution method; assay type: organism-based; settings: in vitro
Outline: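 Broth microdilution in Mueller–Hinton broth, 10^6 CFU/mL per well from an 18 h 37 °C culture. Compounds come from 10 mg/mL DMSO stocks as 2-fold serial dilutions, top 128 mg/L. Plates run 24 h at 37 °C and are read at 620 nm and visually. MIC is the lowest concentration with complete growth inhibition. Duplicates; 2-fold variance accepted.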

[2] = target: T1, Quinolone resistance protein NorA (Staphylococcus aureus) (UniProt P0A0J7); test: Inhibition of NorA in fluoroquinolone-resistant Staphylococcus aureus 1199B assessed as potentiation of 4 ug/ml of ciprofloxacin MIC at 100 ug/ml after 24 hrs by microdilution method
T1 sequence (whole entry): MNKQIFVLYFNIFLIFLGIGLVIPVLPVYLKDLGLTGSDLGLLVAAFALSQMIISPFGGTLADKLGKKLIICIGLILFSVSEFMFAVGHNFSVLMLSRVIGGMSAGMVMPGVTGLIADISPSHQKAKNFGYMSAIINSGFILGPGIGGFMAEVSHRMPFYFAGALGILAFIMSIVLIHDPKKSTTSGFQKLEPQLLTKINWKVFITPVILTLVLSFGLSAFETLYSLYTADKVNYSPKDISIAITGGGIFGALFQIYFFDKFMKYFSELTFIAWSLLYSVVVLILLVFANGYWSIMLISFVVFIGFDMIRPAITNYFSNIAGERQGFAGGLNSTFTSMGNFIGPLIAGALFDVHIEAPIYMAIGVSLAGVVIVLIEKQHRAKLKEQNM
Outline: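 Combination with ciprofloxacin 4 μg/mL (MIC/4) against SA-1199B in MH broth microdilution, 10^6 CFU/mL, 24 h at 37 °C, read at 620 nm and visually. Compounds are first screened at 100 μg/mL; actives are 2-fold serially diluted. MMC4 is the lowest inhibitor concentration giving antibacterial activity with subinhibitory ciprofloxacin. Duplicates.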

Staphylococcus aureus [3] = test: Toxicity in Staphylococcus aureus ATCC 25923 after 24 hrs by microdilution method; assay type: organism-based
Outline: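 Mueller–Hinton broth microdilution; inoculum from frozen culture grown 18 h at 37 °C, 10^6 CFU/mL per well. Compounds (10 mg/mL DMSO stock) in 2-fold serial dilutions, highest 128 mg/L, first screened at 100 μg/mL. MIC = complete growth inhibition after 24 h at 37 °C, read at 620 nm and visually; duplicate; ampicillin control.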

Staphylococcus aureus [4] = test: Toxicity in Staphylococcus aureus ATCC 25923 at 100 ug/ml after 24 hrs by microdilution method; assay type: organism-based
Outline: (§1)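 Single-point screen at 100 μg/mL of compound alone in MH broth microdilution, 10^6 CFU/mL, 24 h at 37 °C. Growth is read at 620 nm and visually, giving percent growth inhibition. Compounds inhibiting more than 90% then go to MIC determination. Duplicates.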

Staphylococcus aureus [5] = test: Toxicity in fluoroquinolone-resistant Staphylococcus aureus 1199B expressing NorA at 100 ug/ml after 24 hrs by microdilution method; assay type: organism-based; outline: as §1
[6] = Cytotoxicity against human KB cells assessed growth inhibition at 10 uM after 72 hrs by MTS assay; assay type: cell-based; settings: read-out: GI
Outline: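 KB cells (from NCI) grown in DMEM with 10% FCS, penicillin-streptomycin, fungizone and glutamine, 37 °C, 5% CO2; compounds in DMSO added 24 h after plating (1% DMSO final, controls same). 72 h exposure, then MTS 3 h at 37 °C, absorbance at 490 nm; inhibition = (1 − OD490 treated/OD490 control)×100, triplicate experiments.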

Row | SMILES | MIC (Staphylococcus aureus [1]) | Activity [2] [µg/mL] | MIC (Staphylococcus aureus [3]) | growth inhibition (GI) (Staphylococcus aureus [4]) [%] | growth inhibition (GI) (Staphylococcus aureus [5]) [%] | inhibition at 72 h, 10 µM [6] [%]
1 | O=Cc1ccccc1Cl | > 128 µg/mL | > 128 | >= 64 ug ml-1 | – | – | –
2 | O=C(O)c1cnc2ccccc2c1 | > 128 µg/mL | 32 | >= 64 ug ml-1 | – | – | –
3 | O=Cc1ccc(OCc2ccccc2)nc1 | > 128 µg/mL | 32 | >= 64 ug ml-1 | – | – | –
4 | O=Cc1ccccc1 [BENZALDEHYDE] | > 128 µg/mL | > 128 | >= 64 ug ml-1 | – | – | –
5 | OB(O)c1cc(Cl)cnc1Cl | > 128 µg/mL | 16 | >= 64 ug ml-1 | < 90 | – | –
6 | Oc1cnc2ccccc2c1 | > 128 µg/mL | > 128 | >= 64 ug ml-1 | – | – | –
7 | COc1ccc(B(O)O)cn1 | – | 4 | >= 64 ug ml-1 | < 90 | < 90 | 0
8 | CC(C)(O)C(C)(C)OB(OC(C)(C)C(C)(C)O)c1cc(Cl)cnc1Cl | 128 µg/mL (≈ 326 µM) | > 128 | >= 64 ug ml-1 | < 90 | – | –
9 | Oc1ccccc1Cl [2-CHLOROPHENOL] | > 128 µg/mL | 128 | >= 64 ug ml-1 | – | – | –
10 | Oc1ccccc1Br | > 128 µg/mL | 128 | >= 64 ug ml-1 | – | – | –
11 | Oc1ccc(Br)nc1 | > 128 µg/mL | > 128 | >= 64 ug ml-1 | – | – | –
12 | Oc1ccccc1 [PHENOL] | > 128 µg/mL | > 128 | >= 64 ug ml-1 | – | – | –
13 | OB(O)c1cncc(Oc2cccnc2)c1 | > 128 µg/mL | 16 | >= 64 ug ml-1 | – | – | –
14 | Cc1cc(C(=O)O)cnc1Cl | > 128 µg/mL | > 128 | >= 64 ug ml-1 | – | – | –
15 | O=C(O)c1cccnc1 [NIACIN] | > 128 µg/mL | > 128 | >= 64 ug ml-1 | – | – | –
16 | O=Cc1cccnc1 [NICOTINALDEHYDE] | > 128 µg/mL | > 128 | >= 64 ug ml-1 | – | – | –
17 | CC(C)(O)C(C)(C)OB(OC(C)(C)C(C)(C)O)c1cc(Br)cnc1F | 128 µg/mL (≈ 305 µM) | 64 | >= 64 ug ml-1 | < 90 | – | –
18 | O=C(O)c1ccc(Br)nc1 | > 128 µg/mL | > 128 | >= 64 ug ml-1 | – | – | –
19 | Cc1cccc(C(=O)O)c1Cl | > 128 µg/mL | > 128 | >= 64 ug ml-1 | – | – | –
20 | Oc1ccc2ccccc2c1 [BETANAPHTHOL] | > 128 µg/mL | 64 | >= 64 ug ml-1 | – | – | –
21 | OB(O)c1cc(Br)cnc1F | > 128 µg/mL | 128 | >= 64 ug ml-1 | < 90 | – | –
22 | Cc1cccc(O)c1Cl | > 128 µg/mL | 64 | >= 64 ug ml-1 | – | – | –

Row | SMILES | MIC (Staphylococcus aureus [1]) | Activity [2] [µg/mL] | MIC (Staphylococcus aureus [3]) | growth inhibition (GI) (Staphylococcus aureus [4]) [%] | growth inhibition (GI) (Staphylococcus aureus [5]) [%] | inhibition at 72 h, 10 µM [6] [%]
23 | O=C(O)c1ccc2ccccc2c1 [BETA-NAPHTOIC ACID] | > 128 µg/mL | > 128 | >= 64 ug ml-1 | – | – | –
24 | O=C(O)c1ccccc1Cl | 128 µg/mL (≈ 818 µM) | 64 | >= 64 ug ml-1 | – | – | –
25 | Oc1ccc(Cl)nc1 | > 128 µg/mL | > 128 | >= 64 ug ml-1 | – | – | –
26 | O=C(O)c1ccc(Cl)nc1 [6-CHLORONICOTINIC ACID] | > 128 µg/mL | > 128 | >= 64 ug ml-1 | – | – | –
27 | Cc1cc(O)cnc1Cl | > 128 µg/mL | > 128 | >= 64 ug ml-1 | – | – | –
28 | Oc1cccnc1 | > 128 µg/mL | > 128 | >= 64 ug ml-1 | – | – | –
29 | O=Cc1ccccc1Br | > 128 µg/mL | > 128 | >= 64 ug ml-1 | – | – | –
30 | CC(C)(O)C(C)(C)OB(OC(C)(C)C(C)(C)O)c1cncc(Cl)c1 | 128 µg/mL (≈ 358 µM) | > 128 | >= 64 ug ml-1 | – | – | –
31 | O=C(O)c1ccccc1 [BENZOIC ACID] | > 128 µg/mL | > 128 | >= 64 ug ml-1 | – | – | –
32 | O=C(O)c1ccccc1Br | > 128 µg/mL | > 128 | >= 64 ug ml-1 | – | – | –
33 | OCc1ccc(OCc2ccccc2)nc1 | >= 128 ug ml-1 | > 34 | – | – | – | –
34 | O=C(O)c1ccc(B(O)O)cc1 | – | > 128 | >= 64 ug ml-1 | < 90 | < 90 | –
35 | OB(O)c1ccc2[nH]ncc2c1 | – | 32 | >= 64 ug ml-1 | < 90 | < 90 | –
36 | Cc1cc(B(O)O)cnc1Br | – | 32 | >= 64 ug ml-1 | < 90 | < 90 | –
37 | COc1cccc(B(O)O)c1OC | – | > 128 | >= 64 ug ml-1 | < 90 | < 90 | –
38 | Cc1c[nH]nc1B(O)O | – | 64 | >= 64 ug ml-1 | < 90 | < 90 | –
39 | Cc1cc(B(O)O)cnc1N1CCOCC1 | – | 64 | >= 64 ug ml-1 | < 90 | < 90 | –
40 | O=Cc1cnc2ccccc2c1 | > 128 µg/mL | > 128 | >= 64 ug ml-1 | – | – | –
41 | CC(C)(O)C(C)(C)OB(OC(C)(C)C(C)(C)O)c1cccnc1C#N | – | > 128 | >= 64 ug ml-1 | < 90 | < 90 | –
42 | O=Cc1ccc2ccccc2c1 [2-NAPHTHALDEHYDE] | > 128 µg/mL | 64 | >= 64 ug ml-1 | – | – | –
43 | COc1ccc(B(O)O)cc1 | > 128 µg/mL | 64 | – | – | – | –
